The record followed here is ChEMBL document CHEMBL3259713, “Dissecting the structure of thiopeptides: assessment of thiazoline and tail moieties of baringolin and antibacterial activity optimization” (J Med Chem, 2014).

In brackets after ≈: the same amount, converted by molar mass. Square brackets hold non-standard residues; d marks the D form. Peptide text beside a SMILES is read from it. * marks the point of attachment. Dha = C=C(N)C(=O)O; X1 = O=C(c1cscn1)*

The subject of one data set is Staphylococcus aureus. The data set is described as follows: Antibacterial activity against Staphylococcus aureus assessed as growth inhibition after 24 hrs by CLSI M7-A9 broth microdilution method. It is filed as functional. In short, it runs like this:
(§1)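 Isolates from frozen stocks subcultured at least twice on sheep blood agar and grown 24 h before testing. Inoculum made by direct suspension in saline to 0.5 McFarland turbidity. MIC determined by broth microdilution in Mueller-Hinton broth following CLSI M7-A9, incubated at 35 °C for 24 h.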

The next data set deals with Micrococcus luteus. The data set is described as follows: Antibacterial activity against Micrococcus luteus ATCC 9341 assessed as growth inhibition after 24 hrs by CLSI M7-A9 broth microdilution method. It is filed as functional. As to conditions: ATCC 9341, 24 h. In short, it runs like this:
as §1

In another data set the test system is Bacillus subtilis. The data set is described as follows: Antibacterial activity against Bacillus subtilis ATCC 6633 assessed as growth inhibition after 24 hrs by CLSI M7-A9 broth microdilution method. It counts as functional. Particulars: ATCC 6633, 24 h. In short, it runs like this: as §1
The test system of a further data set is Cutibacterium acnes. The data set is described as follows: Antibacterial activity against Propionibacterium acnes assessed as growth inhibition after 24 hrs by CLSI M11-A8 broth microdilution method. It is filed as functional. In short, it runs like this: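 This anaerobe was subcultured at least twice from frozen stock on supplemented Brucella agar and grown 48 h before testing. Inoculum was a direct saline suspension at 0.5 McFarland. MIC was by microdilution in Brucella broth with hemin (5 μg/mL), vitamin K1 and 5% lysed horse blood per CLSI M11-A8, 35 °C for 24 h under anaerobic conditions.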

Data set [1] is described as follows: Solubility of the compound in 0.1 M phosphate buffer after 48 hrs by spectrophotometer analysis. It is filed as physicochemical. A digest of the protocol: (§2)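 About 1 mg of solid was combined with a known volume of solvent so that the solution was saturated. It was vortexed 1 min, shaken 48 h and centrifuged at 10000 rpm for 3 min. Dissolved compound in the supernatant was measured by absorbance at 304 nm.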

Data set [2] is described as follows: Solubility of the compound in water after 48 hrs by spectrophotometer analysis. It is filed as physicochemical. In short, it runs like this: as §2

Turning to `CCOC(=O)c1csc(-c2ccc3c(n2)-c2csc(n2)-c2csc(n2)[C@@H]2CCCN2C(=O)[C@H](Cc2ccc(O)cc2)NC(=O)c2csc(n2)[C@H](Cc2ccccc2)NC(=O)c2csc(n2)[C@H](CC(N)=O)NC(=O)c2nc-3oc2C)n1`, the minimum inhibitory concentration (MIC) with Staphylococcus aureus was > 8 µg/mL; in the data set with Micrococcus luteus it was 2 µg/mL (≈ 1.71 µM); with Bacillus subtilis it was > 8 µg/mL; in the data set on Cutibacterium acnes, 4 µg/mL (≈ 3.43 µM).

Regarding `C=C(NC(=O)C(=C)NC(=O)[C@@H]1CCCN1C(=O)[C@H](C)NC(=O)C(=C)NC(=O)c1csc(-c2ccc3c(n2)-c2csc(n2)-c2csc(n2)[C@@H]2CCCN2C(=O)[C@H](Cc2ccc(O)cc2)NC(=O)[C@H]2CSC(=N2)[C@H](Cc2ccccc2)NC(=O)c2csc(n2)[C@H](CC(N)=O)NC(=O)c2nc-3oc2C)n1)C(N)=O`, the minimal inhibitory concentration (MIC) amounted to 0.25 µg/mL (≈ 0.165 µM) with Staphylococcus aureus, 0.5 µg/mL (≈ 0.33 µM) with Micrococcus luteus, 0.25 µg/mL (≈ 0.165 µM) in the data set on Bacillus subtilis and 0.125 µg/mL (≈ 0.0825 µM) with Cutibacterium acnes.

Turning to `C=C(NC(=O)C(=C)NC(=O)[C@@H]1CCCN1C(=O)[C@H](C)NC(=O)C(=C)NC(=O)c1cscn1)C(N)=O` (X1-[Dha]AP[Dha][Dha]-NH2), the MIC in the data set on Staphylococcus aureus is > 8 µg/mL; in the data set on Micrococcus luteus, 2 µg/mL (≈ 3.97 µM); in the data set with Bacillus subtilis, > 8 µg/mL; with Cutibacterium acnes, 8 µg/mL (≈ 15.9 µM). Further, the solubility at 48 h came out at 6650 µg/mL (≈ 13200 µM) in data set [1] and 4660 µg/mL (≈ 9260 µM) in data set [2].

Regarding `C=C(NC(=O)C(=C)NC(=O)[C@@H]1CCCN1C(=O)[C@H](C)NC(=O)C(=C)NC(=O)c1csc(-c2ccc3c(n2)-c2csc(n2)-c2csc(n2)[C@@H]2CCCN2C(=O)[C@H](Cc2ccc(O)cc2)NC(=O)c2csc(n2)[C@H](Cc2ccccc2)NC(=O)c2csc(n2)[C@H](CC(N)=O)NC(=O)c2nc-3oc2C)n1)C(N)=O`, the MIC in the data set on Staphylococcus aureus was determined as 0.5 µg/mL (≈ 0.33 µM); with Micrococcus luteus it was 2 µg/mL (≈ 1.32 µM); with Bacillus subtilis it was 1 µg/mL (≈ 0.661 µM); in the data set with Cutibacterium acnes it was 8 µg/mL (≈ 5.28 µM).

`Cc1oc2nc1C(=O)N[C@@H](CC(N)=O)c1nc(cs1)C(=O)N[C@@H](Cc1ccccc1)c1nc(cs1)C(=O)N[C@@H](Cc1ccc(O)cc1)C(=O)N1CCC[C@H]1c1nc(cs1)-c1nc(cs1)-c1nc(-c3nc(C(N)=O)cs3)ccc1-2`: the minimum inhibitory concentration (MIC) in the data set on Staphylococcus aureus was 1 µg/mL (≈ 0.878 µM); in the data set with Micrococcus luteus it was > 8 µg/mL; in the data set with Bacillus subtilis it was 8 µg/mL (≈ 7.03 µM); with Cutibacterium acnes, 8 µg/mL (≈ 7.03 µM). The same compound gave a solubility at 48 h in data set [1] of 7 µg/mL (≈ 6.15 µM).

With `Cc1oc2nc1C(=O)N[C@@H](CC(N)=O)c1nc(cs1)C(=O)N[C@@H](Cc1ccccc1)c1nc(cs1)C(=O)N[C@@H](Cc1ccc(O)cc1)C(=O)N1CCC[C@H]1c1nc(cs1)-c1nc(cs1)-c1nc(-c3nc(C(=O)O)cs3)ccc1-2`, the minimal inhibitory concentration (MIC) with Staphylococcus aureus is 2 µg/mL (≈ 1.76 µM); in the data set on Micrococcus luteus, > 8 µg/mL; in the data set on Bacillus subtilis, 8 µg/mL (≈ 7.02 µM); with Cutibacterium acnes it was 2 µg/mL (≈ 1.76 µM). Moreover, in data set [1], the concentration in solution (solubility at 48 h) came to 23 µg/mL (≈ 20.2 µM).

For `C=C(NC(=O)[C@@H]1CCCN1C(=O)[C@H](C)NC(=O)C(=C)NC(=O)c1csc(-c2ccc3c(n2)-c2csc(n2)-c2csc(n2)[C@@H]2CCCN2C(=O)[C@H](Cc2ccc(O)cc2)NC(=O)C2CSC(=N2)[C@H](Cc2ccccc2)NC(=O)c2csc(n2)[C@H](CC(N)=O)NC(=O)c2nc-3oc2C)n1)C(N)=O` (stereo partly drawn), the MIC with Staphylococcus aureus came out at 0.5 µg/mL (≈ 0.346 µM); with Micrococcus luteus it was 1 µg/mL (≈ 0.691 µM); in the data set on Bacillus subtilis, 0.5 µg/mL (≈ 0.346 µM); in the data set with Cutibacterium acnes, 0.5 µg/mL (≈ 0.346 µM).

For the compound `CCOC(=O)c1csc(-c2ccc3c(n2)-c2csc(n2)-c2csc(n2)[C@@H]2CCCN2C(=O)[C@H](Cc2ccc(O)cc2)NC(=O)C2CSC(=N2)[C@H](Cc2ccccc2)NC(=O)c2csc(n2)[C@H](CC(N)=O)NC(=O)c2nc-3oc2C)n1` (stereo partly drawn), the MIC was > 8 µg/mL in the data set with Staphylococcus aureus, 4 µg/mL (≈ 3.42 µM) with Micrococcus luteus, 8 µg/mL (≈ 6.84 µM) in the data set on Bacillus subtilis and 4 µg/mL (≈ 3.42 µM) in the data set with Cutibacterium acnes.

`C=C(NC(=O)c1csc(-c2ccc3c(n2)-c2csc(n2)-c2csc(n2)[C@@H]2CCCN2C(=O)[C@H](Cc2ccc(O)cc2)NC(=O)c2csc(n2)[C@H](Cc2ccccc2)NC(=O)c2csc(n2)[C@H](CC(N)=O)NC(=O)c2nc-3oc2C)n1)C(=O)N[C@@H](C)C(=O)N1CCC[C@H]1C(N)=O`: the MIC in the data set with Staphylococcus aureus turned out to be 0.5 µg/mL (≈ 0.363 µM); in the data set with Micrococcus luteus, 2 µg/mL (≈ 1.45 µM); in the data set on Bacillus subtilis it was 8 µg/mL (≈ 5.82 µM); in the data set with Cutibacterium acnes, 4 µg/mL (≈ 2.91 µM).

With `Cc1oc2nc1C(=O)N[C@@H](CC(N)=O)c1nc(cs1)C(=O)N[C@@H](Cc1ccccc1)c1nc(cs1)C(=O)N[C@@H](Cc1ccc(O)cc1)C(=O)N1CCC[C@H]1c1nc(cs1)-c1nc(cs1)-c1nc(-c3nc(C(=O)N[C@H]4CC[C@H](C(=O)O)CC4)cs3)ccc1-2`, the MIC was 0.03 µg/mL (≈ 0.0237 µM) in the data set with Staphylococcus aureus, 0.5 µg/mL (≈ 0.395 µM) with Micrococcus luteus, 0.03 µg/mL (≈ 0.0237 µM) with Bacillus subtilis and 0.06 µg/mL (≈ 0.0474 µM) in the data set on Cutibacterium acnes. For the same compound, the solubility at 48 h in data set [1] was 18 µg/mL (≈ 14.2 µM).

Regarding `C=C(NC(=O)[C@@H]1CCCN1C(=O)[C@H](C)NC(=O)C(=C)NC(=O)c1csc(-c2ccc3c(n2)-c2csc(n2)-c2csc(n2)[C@@H]2CCCN2C(=O)[C@H](Cc2ccc(O)cc2)NC(=O)c2csc(n2)[C@H](Cc2ccccc2)NC(=O)c2csc(n2)[C@H](CC(N)=O)NC(=O)c2nc-3oc2C)n1)C(N)=O`, the MIC in the data set with Staphylococcus aureus stood at 0.5 µg/mL (≈ 0.346 µM); in the data set with Micrococcus luteus it was 2 µg/mL (≈ 1.38 µM); in the data set on Bacillus subtilis, 0.5 µg/mL (≈ 0.346 µM); in the data set on Cutibacterium acnes, 8 µg/mL (≈ 5.54 µM).

For `C=C(NC(=O)c1csc(-c2ccc3c(n2)-c2csc(n2)-c2csc(n2)[C@@H]2CCCN2C(=O)[C@H](Cc2ccc(O)cc2)NC(=O)C2CSC(=N2)[C@H](Cc2ccccc2)NC(=O)c2csc(n2)[C@H](CC(N)=O)NC(=O)c2nc-3oc2C)n1)C(=O)N[C@@H](C)C(=O)N1CCC[C@H]1C(N)=O` (stereo partly drawn), the MIC in the data set on Staphylococcus aureus was determined as 0.25 µg/mL (≈ 0.181 µM); in the data set with Micrococcus luteus, 0.5 µg/mL (≈ 0.363 µM); in the data set with Bacillus subtilis, 0.25 µg/mL (≈ 0.181 µM); in the data set with Cutibacterium acnes, 0.125 µg/mL (≈ 0.0907 µM).
